From PubChem
T cell modulator – T cell immune modulators affecting CD8 T cell-vesicle binding; AID 2052; 2C CD8+ T cell-vesicle binding, flow cytometry; active compounds read low; response (vesicle binding), % at 7 µM; 0.068% of 330,000 active;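 active = response, share of CD8 T cells binding vesicles, and their 90th percentile fluorescence all below set limits, cut at about 80% in these data, passing the limit was not always enough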;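 also: values below 100% mean blocked vesicle binding to the CD8+ T cells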
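material = purified 2C TCR transgenic mouse naive CD8+ T cells | controls = Unloaded micro-vesicles (low), QL9 vesicles with 0.7% DMSO (high) | detection = cytometric PE anti-B7-1 and Alexa647 anti-CD8 signals after 1% paraformaldehyde fixation | incubation = binding step 1.5 h, 37 °C, antibody labelling 20 min, ice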
Rce1 inh – yeast Ras-converting enzyme inhibition | Q03530 | yeast membranes, quenched prenylated peptide cleavage fluorescence | 0.27% of 290,000 active | calls only;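 active = fall in fluorescence gain of 50% or more versus controls, with final raw signal at or below 3038400; inconclusive = same 50% fall but final raw signal above 3038400; inactive = fall in fluorescence gain under 50%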;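 also: plate controls were neutral control wells for no effect and wells lacking membranes for full effect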
Myeloid diff MLP – compounds promoting myeloid differentiation. calls only at 10 µM. 1% of 360,000 active. AID 624256. ER-HoxA9 myeloid progenitors, lysozyme-GFP differentiation, flow cytometry;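 active = normalized GFP-positive differentiation at or above the plate's own cutoff, the solvent-only control mean plus 3 SD; inconclusive = no clear call, values can overlap the other calls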;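 also: cells exposed to compound for four days before flow analysis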
GRK2 aptamer HTS – human GRK2 inhibition via aptamer displacement; 0.59% of 330,000 active; P25098; AID 488847; inhibition of aptamer binding, % at 10 µM; bead flow cytometry, FAM-aptamer displacement from GRK2;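 active = inhibition of aptamer binding above 40%, roughly 3 SD of noise, on plates passing a quality check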;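 also: median bead fluorescence of bound FAM aptamer so fluorescent compounds give negative values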
Rin1-Abl PPI inh – blocks binding of human Rin1 to Abl; P00519+Q13671; TR-FRET Rin1/Abl binding, biochemical; inhibition, % at 7.35 µM; 0.4% of 360,000 active; AID 588664; in the data active = inhibition above about 5%, passing the limit was not always enough
SKN-1 inh – C. elegans SKN-1 inhibition. AID 624304. C. elegans VP596 Pgst-4::GFP/RFP ratio, acrylamide-induced, 24 h. 0.49% of 360,000 active. inhibition, % at 21.8 µM;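 active = interference check ratio from 0.5 to 1.5 plus GFP to RFP signal ratio inhibition reaching or exceeding a fixed threshold, cut at about 30% in these data, passing the limit was not always enough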
Numbers without * were called inactive; i = inactive; ? = inconclusive; . = no result given; + = active, no number; ! = not confirmed by another sample. Rows were chosen to be rich in hits. Some 2.6% of all compounds tested hit in one or more screens of this group.

SMILES | T cell modulator | Rce1 inh | Myeloid diff MLP | GRK2 aptamer HTS | Rin1-Abl PPI inh | SKN-1 inh
O=C(CCCC(=O)c1ccccc1)Nc1ccc(F)cc1 | 212.0 | i | i | 0.0 | 2.7 | 5.2
Cc1cc(C)c([N+](=O)[O-])cc1NCC(=O)N1CCN(c2ccccc2)CC1 | 339.9 | i | + | 3.0 | -1.1 | 12.1
CCC(=O)NCCCNc1nc2c(C)cccc2cc1C#N | 792.1 | . | i | 2.0 | 0.4 | 1.8
CC[C@]12c3[nH]c4ccccc4c3CCN1C(=O)C(CC(=O)NCCCn1ccnc1)C[C@@H]2C(=O)N1CCN(C(=O)C2CC2)CC1 (some centres undefined) | 209.9 | . | + | 2.0 | 2.3 | -9.9
CC(C)C(=O)Nc1ccc(C(=O)Nc2nnc(C(C)C)s2)cc1 | 423.8 | i | i | 25.0 | -2.8 | -14.2
CN(C)/C=C/C(=O)c1ccc(F)cc1F | 344.6 | i | i | 0.0 | -1.1 | -7.9
CC1=C(C(=O)N2CCOCC2)C(c2ccccc2F)C2=C(CC(C)(C)CC2=O)N1 (centres undefined) | 416.5 | + | i | 21.0 | 0.4 | -1.2
COc1ccc(S(=O)(=O)N2CCCCC2)cc1NC(=O)Cc1sc(C)nc1-c1ccc(F)cc1 | 280.9 | i | i | 0.0 | 6.2 | 6.2
CC(C)CC(=O)NC(=S)Nc1ccc(S(=O)(=O)Nc2nccs2)cc1 | 461.1 | + | i | 0.0 | -3.2 | 8.3
CC1CN(C(=O)CSc2nnc(C3CCCCC3)n2N)CC(C)O1 (centres undefined) | 432.1 | . | i | 2.0 | -0.4 | -2.7
Cc1ccc(-c2nnn(CC(=O)N(CC(=O)NC3CCCC3)c3cnc4ccccc4c3)n2)o1 | 483.2 | i | + | 4.0 | 6.7 | 0.3
O=c1[nH]c(CN2CCCCC2)ccc1O | . | . | i | . | 17.6* | 22.3
C(=C\c1nc(-c2ccncc2)no1)/c1ccccc1 | 223.1 | i | i | 4.0 | 0.8 | 79.3*
O=C(Nc1nc2ccccc2[nH]1)c1ccccc1[N+](=O)[O-] | 30.0* | i | i | 0.0 | 3.1 | 3.1
Cc1[nH]n(-c2ccccc2)c(=O)c1C(=O)c1ccccc1 | 442.3 | i | i | . | -3.7 | -24.7
CN(C)S(=O)(=O)c1ccc(C(=O)Nc2ccccc2OC(F)(F)C(F)F)cc1 | . | i | + | 0.0 | 1.1 | -6.5
CCOC(=O)C1CCN(c2c(NCCN(CC)c3ccccc3)c(=O)c2=O)CC1 | 508.6 | i | i | 3.0 | -3.7 | -6.8
O=C(O)c1ccc(-c2ccc(/C=N/Nc3ccc([N+](=O)[O-])cc3)o2)cc1 | 252.2 | i | + | 0.0 | -3.3 | 1.5
O=C(Nc1ccccc1Cl)c1cc(C2CCCN(C(=O)OCCF)C2)on1 (centres undefined) | . | . | i | . | 1.5 | 37.0*
O=C(O)c1ccccc1-c1ccccc1C(=O)Nc1ccc2c(c1)oc(=O)c1ccccc12 | . | . | i | . | 0.1 | 36.2*
COc1ccccc1/C=N\NC(=O)c1ccc(COc2ccc(C)c(C)c2)o1 | 178.5 | i | + | 0.0 | -4.0 | 1.4
Cc1nn(Cc2cccc(C(=O)Nc3ccn(Cc4c(F)c(F)cc(F)c4F)n3)c2)c(C)c1[N+](=O)[O-] | 263.7 | i | i | 0.0 | -0.5 | 11.2
O=C(/C=C/Nc1ccc([N+](=O)[O-])cc1)c1ccc(Br)cc1 | 259.9 | i | i | 46.0* | -0.1 | -0.5
O=c1cnn(Cc2c(Cl)cccc2Cl)c2ccccc12 | 272.2 | i | + | 0.0 | 0.8 | 13.2
Cc1ccc(NC(=O)c2ccc([N+](=O)[O-])o2)c(C)c1 | 412.2 | i | + | 1.0 | -2.2 | -5.3
SMILES | T cell modulator | Rce1 inh | Myeloid diff MLP | GRK2 aptamer HTS | Rin1-Abl PPI inh | SKN-1 inh
c1ccc2c(c1)CCN2CCN1CCc2ccccc21 | 515.5 | i | i | 3.0 | -0.4 | -1.6
CN(C)c1ccc(/C=C2\N=C(c3ccc(Cl)c([N+](=O)[O-])c3)NC2=O)cc1 | 208.5 | i | + | 0.0 | -0.3 | -6.7
COc1ccc(-c2csc(C(NC(C)=O)c3ccc(F)c(F)c3)n2)cn1 (centres undefined) | . | . | i | . | 3.7 | -6.2
Cn1cc(C(=O)Nc2ccc(C#N)cc2)c2ccccc2c1=O | 155.4 | i | i | 2.0 | -3.1 | -11.9
COC(=O)C1=CNC=C(C(=O)OC)C1c1cccc(OC)c1 | 225.1 | i | i | 0.0 | -0.6 | -4.1
CC1CC2(CCCCC2)Nc2ccc3ccccc3c21 (centres undefined) | 204.0 | i | + | 0.0 | 1.7 | 5.3
CC(C)C1C(=O)N(Cc2cn(CCC3OCCCO3)nn2)CCS(=O)(=O)N1Cc1ccc(-c2cccc(N(C)C)c2)cc1 (centres undefined) | . | . | i | . | 1.4 | -5.1
O=c1cc2oc3cc(O)c(O)cc3c(-c3ccccc3[N+](=O)[O-])c-2cc1O | 381.0 | i | i | 6.0 | 64.8* | -4.5
